Test system: MS2 coat protein
Assay: apparent Kd, MS2 coat protein; higher = weaker binding; RNA-MaP array; FMN 200 µM where present
In short: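 Stalled E. coli RNA polymerase transcribed each design on Illumina sequencing-chip clusters. The clusters were titrated with SNAP-549-labelled MS2 coat protein, starting at 0.7 or 1.5 nM and doubling up to 3 µM, first without ligand and then with constant ligand, in 100 mM Tris-HCl pH 7.5, 80 mM KCl, 4 mM MgCl2, BSA, DTT, yeast tRNA and Tween-20. Green signal was normalised to red-channel RNA signal and to the control-cluster median Fmax. The apparent Kd is the median of filtered binding-curve fits made for each cluster.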

[1] = designed as: ON switch for flavin mononucleotide, no ligand
[2] = ligand present: flavin mononucleotide, designed as: ON switch for flavin mononucleotide
[3] = designed as: OFF switch for flavin mononucleotide, no ligand
[4] = ligand present: flavin mononucleotide, designed as: OFF switch for flavin mononucleotide

| Sequence | apparent Kd [1] [nM] | apparent Kd [2] [nM] | apparent Kd [3] [nM] | apparent Kd [4] [nM] |
| --- | --- | --- | --- | --- |
| UUACAGUGCGGGUAGGAUAUGUAGGGUGGUACAUGAGGAUCACCCAUGUAUCCACCCUUCGACCGGCAGAAGGGCCUAUCACUGC | 15.9 | 13.6 |  |  |
| ACAAAUGGAGGAUAUACAUGAGGAUCACCCAUGUUUAUCCUACAUAUGUGAUAAUAAUGUAGAAGGCCAUUUGA |  |  | 12.5 | 16.2 |
| GUGGUCAGACAUGAGGAUCACCCAUGUGGAAUAAAUAAGGAGAAGGAUAUGCAAUAUAGGAUAUAGUAGAAGGUCUGGUUGGUG | 83.5 | 97.2 |  |  |
| AGAUCCUGAGUCAGGAUAUAGAGGCGAAAGCCUGGCUAGAAGGGACAUGAGGAUCACCCAUGUGGGUUCGUGCC |  |  | 20.2 | 66.5 |
| GGAAAACAUGAGGAUCACCCAUGUGAGGAUAUCGAUGUCCAACCCAAAGUGCGGGACUCGAGAAGGCACUUGGA |  |  | 45.7 | 31.5 |
| CAACUGGCACAGAAGGGUGACAUGAGGAUCACCCAUGUAGCGUGGCACUCAGGAGGAGCCACGCCACAGGAUAUGUGCGGGCAC | 42.3 | 78.4 |  |  |
| GCCUCACAUGAGGAUCACCCAUGUCAGGAUAUAGGAGACGGCAGAAAUCCUGCCAUCGCUAGAAGGGACUGGCA |  |  | 23.9 | 105 |
| AGUAUGAGAGGAUAUACUAAUAAACAUGGAAACAUGAAGGGACAUGAGGAUCACCCAUGUAGAAGGCUCGUACA |  |  | 55.6 | 177 |
| CGCUAGGAUGGGUCUAAUGGACCACAGGAUAUGCUUGUACAUGAGGAUCACCCAUGUAAUAUUGUGCAGAAGGGUGGAUUCGCG | 76 | 10.9 |  |  |
| GUUGGCUGAGGAUAUGCUUGCGUGCUUUUGUGUCGCGGGUGACAUGAGGAUCACCCAUGUAGAAGGUGGUCGGC |  |  | 818 | 673 |
| UUUUAACAUGAGGAUCACCCAUGUGAGGAUAUCGAAAUUUAUAUUUAUAUUUAUAUUUCGAGAAGGCACAUUUU |  |  | 176 | 156 |
| GUCCGGCGUGUAGGAUAUGGAUCCGAUUAGGAUCCAGAAGGACAUGAGGAUCACCCAUGUACAUGUAAACAGUCAUCACCGGAU |  |  | 7.5 | 23.5 |
| CGGGCCGUCUACAUGAGGAUCACCCAUGUGACGGAAGUAACACAGGAUAUCCUCUAAUUGUAGACGGAGAAGGGUGGCCCGAAU | 28.9 | 159 |  |  |
| AAUAACAGAGGAUAUACUGUUUUAUGUGUUUGUUGUUUUGAACAUGAGGAUCACCCAUGUAGAAGGCUGAUUAA |  |  | 35.3 | 33.5 |
| CUAGAAAGGACAGGAUAUCGGGAUCGAACACCCGACAUGAGGAUCACCCAUGUCGCAAAAGAUAGCGAGAAGGGUCGGACACAA | 45.8 | 14.1 |  |  |
| GAUCCGGUCAAGAGGAUUUUGGAGUGAGAAGGGAGGCUGCUACAUGAGGAUCACCCAUGUGAUACUCAGGAUAUUAGUCUACUA | 215 | 155 |  |  |
| GCGGAACAUGAGGAUCACCCAUGUAAAGGGUGUAAAGGAUAUUAUUGGGAGAAGGUAGGGUAAGAAGGUUGCUUGG | 887 | 1280 |  |  |
| GUCUCGUCAGGAUAUGACGCUACAUUUUUUUUUUAGAAGAGUCAGAAGGGACAUGAGGAUCACCCAUGUGAUUC |  |  | 288 | 218 |
| GUAGCAUAGGCAGGAUAUUCAUAUAAUAAAUAAACAUGAGGAUCACCCAUGUGGCGAAAGCCUUGGGAGAAGGGCCAAUGCUAC | 933 | 60.9 |  |  |

| Sequence | apparent Kd [1] [nM] | apparent Kd [2] [nM] | apparent Kd [3] [nM] | apparent Kd [4] [nM] |
| --- | --- | --- | --- | --- |
| AAUCGGGAGCAGAAGGCAUGUCAUAAGACAUGAGGAUCACCCAUGUAGUUAAGAUGAAAAUCGCAUGAGGAUAUGCUCCCGUAA | 115 | 18.5 |  |  |
| CCGGAGACGGGUAGCCUGACAUGAGGAUCACCCAUGUAAUACGAGGAUAUGGAUCCUAAUUGGAUCCAGAAGGUGUCAGGCUAC | 908 | 729 |  |  |
| GGAGAACAUGAGGAUCACCCAUGUGGAUGGGCGCUAGGAUAUGCGAGAGGGUGGAGAGAAGCAGAAGGAGUGGAUA | 62.2 | 54.5 |  |  |
| AGAAGUAUGCAGGAUAUGGGAACCUAUUGACAUUCAGAAGGGCAUACAUGAGGAUCACCCAUGUGGCCUCCCAG |  |  | 19.3 | 35.1 |
| CCGCUGUGAGGAUAUUAGUAGUAGUCAGAAUAGACUAUUACUGAGAAGGCACAUGAGGAUCACCCAUGUCGCGG |  |  | 31.2 | 43.1 |
| ACAUGAGGAUCACCCAUGUUUUUCGGGUACUCUUUUUACAGCAAGGAUAUGCAUUAUUUAUGUACGCAGAAGGUGCUUUACGUC |  |  | 77 | 138 |
| GACUGAUUGUAGAAGGUACUUGAAAAUAUUUAAUAACUCAUGUGACAUGAGGAUCACCCAUGUAGUAAGGAUAUACAUAUCACA | 198 | 91 |  |  |
| AGAUAGUCAGGAUAUACAUGGAUGAUACACGUAUUUCCACUACAUGAGGAUCACCCAUGUAGAAGGGACUAUCA |  |  | 27.6 | 15.1 |
| AUAUUACGAGGAUAUCGUUUUUUUCACAUGAGGAUCACCCAUGUUAUUUAUGUUUCGUUUCGAGAAGGCGUAAGUU |  |  | 25 | 22.1 |
| ACUAUACGAGGAUAUACUGUCAGUACUCAGACAUAAAUAUGACAUGAGGAUCACCCAUGUAGAAGGCGUUUACU |  |  | 29 | 39 |
| UUCCUGGUGUAGAAGGAGGCCGAGCUCAAGCGGACGUCCUGAAUUGCGGGCCUAGGAUAUACAUGAGGAUCACCCAUGUACGGA |  |  | 39.8 | 111 |
| UUGUUCUGAGGAUAUACAUGAGGAUCACCCAUGUGUUUCUGCUAGGAGACUAGCGAAUGUAGAAGGCUGUUCUC |  |  | 19.4 | 19.9 |
| AAGGAUAGAGGAUAUACAUAGAUACAGAUUCAUGUGGUCCUACAUGAGGAUCACCCAUGUAGAAGGCUAUCCUA |  |  | 240 | 56.8 |
| UUUUACUUAGGAUAUACAUUUUUUUAUUUAUUUAUAAUAUUACAUGAGGAUCACCCAUGUAGAAGGGAGAUUUU |  |  | 77 | 63.4 |
| GGGUACAUCGGAGGAUAUCAUGUAAAUACAUGAGGAUCACCCAUGUCGACGGAGACAUCGGAGAUUGAGAAGGCCGAUGUACCG | 42.2 | 367 |  |  |
| AGCUGUGGCCGAGGAUAUCUGAACUUUCAAACCGAAAUAUAAUCGGACAUGAGGAUCACCCAUGUAGAGAAGGCGGUCUCAGCA |  |  | 16 | 13.6 |
| AGAUUUUUUACAGGAUAUGUUAGUUUACAGUUGAUUGGUUAUUACAUUAUGACAGAAGGGUAGAACAUGAGGAUCACCCAUGUA | 374 | 174 |  |  |
| CCCGGCGUGUCGCUACGCCGAGAGCAGGAUAUUCCGCCGUGAUCUACAUGAGGAUCACCCAUGUGGAAGAAGGGCUACACAAAA |  |  | 14.2 | 122 |
| AUUAUUAAAGUGAGGAUAUCUAGAGCCUCGGCUCUAGAGAAGGCACAUGAGGAUCACCCAUGUCUCAAUUAUUA |  |  | 19.1 | 56.1 |

| Sequence | apparent Kd [1] [nM] | apparent Kd [2] [nM] | apparent Kd [3] [nM] | apparent Kd [4] [nM] |
| --- | --- | --- | --- | --- |
| GGAUUACAUGAGGAUCACCCAUGUGAGGAUAUCGAUGUCCUCAGUCGAGUGCGGGACUCGAGAAGGCACUUGGA |  |  | 77 | 57.5 |
| GCGCAGUCAGGAUAUGCCGCUUGCGAUCACCGUUGGCAAAGGCAGAAGGGACAUGAGGAUCACCCAUGUGGCGC |  |  | 19.3 | 22.9 |
| UAGAAUCGAGGAUAUACAUGAGGAUCACCCAUGUGUGGCCAUACUGUGUGGUCGUCAGGUAGAAGGCGAUUAUA |  |  | 72.3 | 22.6 |
| UUGUUGUGAGGAUAUCCAAUAUAUGACAUGAGGAUCACCCAUGUUUCCACUCGUACCUCCGGAGAAGGCACUUAGU |  |  | 29.2 | 27.9 |
| GUACUUGUGCAGAAGGGCAUUGAAUUAGGUUUUUAGGUUGAUCAGAAAUGCAGGAUAUGUUAAACAUGAGGAUCACCCAUGUAC | 66.3 | 13.7 |  |  |
| UAAAAGACUAGCAAAUAAUCCUUCACAUGAGGAUCACCCAUGUAGGAUAUGAGCAGAAAAUCUGCUCAGAAGGACAUGCUAGUC |  |  | 3.22 | 3.68 |
| AGAUGACAAUGUCAUCUUCGUCGGACAUGAGGAUCACCCAUGUAGGAUAUGCUACUCAAAGAGUAGCAGAAGGACAUGUGUCUU |  |  | 19.7 | 41.1 |
| AUAACUGUACGAGGAUAUCCAAGGGCAGCCCUAGGAGAAGGCGUACAUGAGGAUCACCCAUGUACUAUAUGGAGUUCGCUCGUG |  |  | 30.7 | 88.4 |
| UCUCGACAUGAGGAUCACCCAUGUCAGGAUAUUGUGUUUUGGGUUUUUUACCUUUUGGCAAGAAGGGAUGUGUG |  |  | 23 | 22.1 |
| ACCAGCUCGUCAGGAUAUACGUCACUGCGUCAGCAGUGUGGUAAGAUCACAUGAGGAUCACCCAUGUAGAAGGGACGAGCUGAU |  |  | 13.3 | 245 |
| UUGUUGUAUGUAGGAUAUGCAUAUUAUUAUUGUGCAGAAGGACAUGAGGAUCACCCAUGUAUAUUAUUAUUAUAUGUUAUAUAU |  |  | 30.6 | 37.4 |
| UCACGGGACUAAGGAUAUACAUGAACUAUUAUUGUAGAAGGUAGAAUGUUAGAUUAUACACUAAACAUGAGGAUCACCCAUGUU |  |  | 21.1 | 19.6 |
| AAAAAGGCAGGAUAUGCAUACACACAAAAAAAAAAACUGGGACAUGAGGAUCACCCAUGUAGAAGGGCCAAAAA |  |  | 29.4 | 25.9 |
| CCUCCACAUGAGGAUCACCCAUGUCAGGAUAUCGUGUGUUUUUUUUCGGCCGCGCGUGCGAGAAGGGACGUCUU |  |  | 19.5 | 19.8 |
| UUUUAACAUGAGGAUCACCCAUGUGAGGAUAUCGAAAUUUAUAUUUAUAUUAAUAUAACGAGAAGGCACAUUUU |  |  | 55.5 | 83.2 |
| CUACAUGAGGAUCACCCAUGUGCACGCCAGAUCGGUGUGCGCAGAAGGGCCAUGGAGAAAGCCAGGCAGGAUAUGCAAAGGGCU | 353 | 162 |  |  |
| UUCAACGAUGAAGGAUAUCUAUGUCCAACAUGAGGAUCACCCAUGUUGAGGAUUACCUAUGUGUAGGAGAAGGUCAAUUUGACU | 7.01 | 6.51 |  |  |
| GUACUCAUGUAAGGAUAUGCAGCCGUUUCGGCUGCAGAAGGUACUAUAAUACAUGAGGAUCACCCAUGUCUCUCGCAUUGCGAG | 465 | 98.4 |  |  |
